The target in assay [1] is Glutamate NMDA receptor; Grin1/Grin2a (Rattus norvegicus, UniProt P35439+Q00959). Kind of assay: Antagonist activity at rat recombinant NR1-NR2A receptor expressed in Xenopus oocytes at holding potential of -40mV by two-electrode voltage-clamp electrophysiology. It is filed as functional, cell-based, Oocyte. Conditions: for pIC50: read-out: IC50; call rule not given here. An outline of the steps:
(§1)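 Oocytes expressing rat NR1-1a with NR2A, NR2B, NR2C or NR2D, clamped at −40 mV in Ba2+/HEPES recording solution pH 7.4, 23°C. Current evoked by 100 μM glutamate plus 30 μM glycine. Final DMSO 0.05-0.5%, 5-7 inhibitor concentrations, ≥4 oocytes each. IC50 from Hill fit of normalized mean composite data. […] Some NR2A oocytes given BAPTA-AM or K-BAPTA.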

Assay [2] is filed under the species Rattus norvegicus. Kind of assay: Selectivity ratio of IC50 for rat recombinant GLuR1 to IC50 for rat recombinant NR1-NR2D receptor. The gist of the method:
(§2)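 Ratio of fitted IC50 values, either NR2A/NR2D or GluR1/NR2D, from two-electrode voltage-clamp Hill fits in oocytes. Where noted, calculated from IC50 values rounded to the nearest μM.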

For assay [3], the target named is Glutamate NMDA receptor; Grin1/Grin2b (Rattus norvegicus, UniProt P35439+Q00960). In words: Antagonist activity at rat recombinant NR1-NR2B receptor expressed in Xenopus oocytes at holding potential of -40mV by two-electrode voltage-clamp electrophysiology. Conditions: for pIC50: read-out: IC50. It is filed as functional, cell-based, Oocyte. An outline of the steps: as §1

Assay [4] addresses Glutamate NMDA receptor; Grin1/Grin2c (Rattus norvegicus, UniProt P35439+Q00961). Kind of assay: Antagonist activity at rat recombinant NR1-NR2C receptor expressed in Xenopus oocytes at holding potential of -40mV by two-electrode voltage-clamp electrophysiology. The assay is classed as functional, cell-based, Oocyte. An outline of the steps: as §1
Assay [5] concerns the target Ionotropic glutamate receptor NMDA 1/2D (Rattus norvegicus, UniProt P35439+Q62645). Kind of assay: Antagonist activity at rat recombinant NR1-NR2D receptor expressed in Xenopus oocytes at holding potential of -40mV by two-electrode voltage-clamp electrophysiology. It is filed as functional, cell-based, Oocyte. The gist of the method: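 Oocytes expressing rat NR1-1a with NR2A, NR2B, NR2C or NR2D, clamped at −40 mV in Ba2+/HEPES recording solution pH 7.4, 23°C. Current evoked by 100 μM glutamate plus 30 μM glycine. Final DMSO 0.05-0.5%, 5-7 inhibitor concentrations, ≥4 oocytes each. IC50 from Hill fit of normalized mean composite data. Some NR2A oocytes given BAPTA-AM or K-BAPTA.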

The target of the next assay is Glutamate receptor 1 (Rattus norvegicus, UniProt P19490). In words: Antagonist activity at rat recombinant GLuR1 expressed in Xenopus oocytes assessed as inhibition of glutamate-induced current by two-electrode voltage-clamp electrophysiology. It is filed as functional, cell-based, Oocyte. An outline of the steps: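 Two-electrode voltage clamp at −40 mV on Xenopus oocytes expressing rat GluR1, perfused with 90 NaCl, 1.0 KCl, 0.5 BaCl2, 0.005 EDTA, 10 HEPES (mM), pH 7.4, 23°C; activated by 100 μM glutamate. From 20 mM DMSO stocks, 5-7 concentrations, ≥4 oocytes each. Hill fit to mean composite curves normalized to control, minimum usually fixed at 0. Response >75% at 100 μM reported as >300 μM.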

The species named for assay [6] is Rattus norvegicus. Kind of assay: Selectivity ratio of IC50 for rat recombinant NR1-NR2A receptor to IC50 for rat recombinant NR1-NR2D receptor. An outline of the steps:
as §2

Molecules are shown by their SMILES. pIC50: −log10 of the molar value.

Chain of Glutamate NMDA receptor; Grin1/Grin2b (Q00960 whole entry, other chains not shown): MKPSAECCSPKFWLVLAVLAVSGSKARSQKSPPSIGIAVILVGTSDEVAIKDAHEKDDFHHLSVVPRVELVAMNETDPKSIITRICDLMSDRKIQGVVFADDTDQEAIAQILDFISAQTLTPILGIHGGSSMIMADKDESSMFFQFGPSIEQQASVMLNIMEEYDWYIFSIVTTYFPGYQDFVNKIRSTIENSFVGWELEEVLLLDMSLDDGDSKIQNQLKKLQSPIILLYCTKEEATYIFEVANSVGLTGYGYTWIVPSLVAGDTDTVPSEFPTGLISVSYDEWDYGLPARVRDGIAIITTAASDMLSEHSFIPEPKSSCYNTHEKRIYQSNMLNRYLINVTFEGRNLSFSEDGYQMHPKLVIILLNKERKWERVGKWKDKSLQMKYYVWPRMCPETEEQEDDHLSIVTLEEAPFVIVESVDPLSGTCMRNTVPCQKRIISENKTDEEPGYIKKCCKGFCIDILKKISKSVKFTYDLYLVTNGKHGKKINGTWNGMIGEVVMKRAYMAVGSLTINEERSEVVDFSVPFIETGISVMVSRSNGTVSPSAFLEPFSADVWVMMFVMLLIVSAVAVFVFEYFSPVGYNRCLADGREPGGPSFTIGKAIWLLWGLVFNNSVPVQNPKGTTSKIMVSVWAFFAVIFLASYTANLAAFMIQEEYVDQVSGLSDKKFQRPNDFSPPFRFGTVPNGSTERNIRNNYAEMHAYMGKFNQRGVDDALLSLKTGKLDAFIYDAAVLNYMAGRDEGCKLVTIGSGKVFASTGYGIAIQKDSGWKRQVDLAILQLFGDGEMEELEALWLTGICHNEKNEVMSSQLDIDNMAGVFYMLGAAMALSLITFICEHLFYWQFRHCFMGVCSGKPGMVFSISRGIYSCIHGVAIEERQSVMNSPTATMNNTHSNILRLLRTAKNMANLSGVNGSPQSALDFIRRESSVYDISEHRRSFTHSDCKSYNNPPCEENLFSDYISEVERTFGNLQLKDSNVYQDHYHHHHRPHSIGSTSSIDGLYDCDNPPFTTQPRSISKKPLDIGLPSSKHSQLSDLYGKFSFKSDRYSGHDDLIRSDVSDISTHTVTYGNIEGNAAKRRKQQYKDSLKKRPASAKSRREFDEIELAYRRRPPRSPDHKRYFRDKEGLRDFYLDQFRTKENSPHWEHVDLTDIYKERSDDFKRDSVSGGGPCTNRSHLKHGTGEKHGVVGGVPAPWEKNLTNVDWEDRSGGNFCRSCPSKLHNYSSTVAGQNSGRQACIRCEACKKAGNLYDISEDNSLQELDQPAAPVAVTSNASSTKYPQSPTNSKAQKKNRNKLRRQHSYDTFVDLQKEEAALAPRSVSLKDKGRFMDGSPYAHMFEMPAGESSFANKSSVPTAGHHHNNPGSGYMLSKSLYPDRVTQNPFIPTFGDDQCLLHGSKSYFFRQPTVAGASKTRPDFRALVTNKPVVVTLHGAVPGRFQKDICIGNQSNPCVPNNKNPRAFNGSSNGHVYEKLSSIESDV
Chain of Glutamate NMDA receptor; Grin1/Grin2c (Q00961 whole entry, other chains not shown): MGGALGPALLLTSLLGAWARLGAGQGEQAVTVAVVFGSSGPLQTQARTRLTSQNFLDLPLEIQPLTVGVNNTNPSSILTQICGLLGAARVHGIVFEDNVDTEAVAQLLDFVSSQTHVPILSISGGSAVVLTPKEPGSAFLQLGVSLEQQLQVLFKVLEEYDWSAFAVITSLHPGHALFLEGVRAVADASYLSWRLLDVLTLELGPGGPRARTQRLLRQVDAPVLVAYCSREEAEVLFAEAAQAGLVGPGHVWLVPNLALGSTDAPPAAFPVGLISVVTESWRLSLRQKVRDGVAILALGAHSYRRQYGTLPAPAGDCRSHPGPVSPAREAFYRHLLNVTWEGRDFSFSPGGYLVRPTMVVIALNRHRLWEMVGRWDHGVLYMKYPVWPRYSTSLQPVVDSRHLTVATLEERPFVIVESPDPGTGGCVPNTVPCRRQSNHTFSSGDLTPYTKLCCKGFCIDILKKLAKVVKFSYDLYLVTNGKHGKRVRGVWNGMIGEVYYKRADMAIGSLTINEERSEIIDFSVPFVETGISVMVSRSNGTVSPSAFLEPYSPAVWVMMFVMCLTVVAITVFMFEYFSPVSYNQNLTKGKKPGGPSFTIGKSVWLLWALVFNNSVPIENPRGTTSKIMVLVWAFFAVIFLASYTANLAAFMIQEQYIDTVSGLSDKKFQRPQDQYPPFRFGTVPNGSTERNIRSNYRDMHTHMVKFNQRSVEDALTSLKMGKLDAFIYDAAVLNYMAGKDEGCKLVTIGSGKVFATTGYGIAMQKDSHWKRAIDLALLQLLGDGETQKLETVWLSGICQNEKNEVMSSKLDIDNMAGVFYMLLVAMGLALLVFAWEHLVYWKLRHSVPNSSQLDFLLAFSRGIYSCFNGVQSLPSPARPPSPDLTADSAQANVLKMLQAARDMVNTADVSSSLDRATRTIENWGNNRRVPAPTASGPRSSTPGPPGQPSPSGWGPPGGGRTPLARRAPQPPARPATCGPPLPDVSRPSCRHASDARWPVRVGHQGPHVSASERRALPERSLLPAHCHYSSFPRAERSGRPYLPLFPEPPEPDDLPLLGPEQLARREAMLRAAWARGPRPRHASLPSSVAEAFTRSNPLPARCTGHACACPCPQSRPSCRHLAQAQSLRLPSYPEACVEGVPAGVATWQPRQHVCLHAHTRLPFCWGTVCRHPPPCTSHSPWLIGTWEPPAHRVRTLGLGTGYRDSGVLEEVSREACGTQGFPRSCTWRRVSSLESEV
Chain of Glutamate NMDA receptor; Grin1/Grin2a (Q00959 whole entry, other chains not shown): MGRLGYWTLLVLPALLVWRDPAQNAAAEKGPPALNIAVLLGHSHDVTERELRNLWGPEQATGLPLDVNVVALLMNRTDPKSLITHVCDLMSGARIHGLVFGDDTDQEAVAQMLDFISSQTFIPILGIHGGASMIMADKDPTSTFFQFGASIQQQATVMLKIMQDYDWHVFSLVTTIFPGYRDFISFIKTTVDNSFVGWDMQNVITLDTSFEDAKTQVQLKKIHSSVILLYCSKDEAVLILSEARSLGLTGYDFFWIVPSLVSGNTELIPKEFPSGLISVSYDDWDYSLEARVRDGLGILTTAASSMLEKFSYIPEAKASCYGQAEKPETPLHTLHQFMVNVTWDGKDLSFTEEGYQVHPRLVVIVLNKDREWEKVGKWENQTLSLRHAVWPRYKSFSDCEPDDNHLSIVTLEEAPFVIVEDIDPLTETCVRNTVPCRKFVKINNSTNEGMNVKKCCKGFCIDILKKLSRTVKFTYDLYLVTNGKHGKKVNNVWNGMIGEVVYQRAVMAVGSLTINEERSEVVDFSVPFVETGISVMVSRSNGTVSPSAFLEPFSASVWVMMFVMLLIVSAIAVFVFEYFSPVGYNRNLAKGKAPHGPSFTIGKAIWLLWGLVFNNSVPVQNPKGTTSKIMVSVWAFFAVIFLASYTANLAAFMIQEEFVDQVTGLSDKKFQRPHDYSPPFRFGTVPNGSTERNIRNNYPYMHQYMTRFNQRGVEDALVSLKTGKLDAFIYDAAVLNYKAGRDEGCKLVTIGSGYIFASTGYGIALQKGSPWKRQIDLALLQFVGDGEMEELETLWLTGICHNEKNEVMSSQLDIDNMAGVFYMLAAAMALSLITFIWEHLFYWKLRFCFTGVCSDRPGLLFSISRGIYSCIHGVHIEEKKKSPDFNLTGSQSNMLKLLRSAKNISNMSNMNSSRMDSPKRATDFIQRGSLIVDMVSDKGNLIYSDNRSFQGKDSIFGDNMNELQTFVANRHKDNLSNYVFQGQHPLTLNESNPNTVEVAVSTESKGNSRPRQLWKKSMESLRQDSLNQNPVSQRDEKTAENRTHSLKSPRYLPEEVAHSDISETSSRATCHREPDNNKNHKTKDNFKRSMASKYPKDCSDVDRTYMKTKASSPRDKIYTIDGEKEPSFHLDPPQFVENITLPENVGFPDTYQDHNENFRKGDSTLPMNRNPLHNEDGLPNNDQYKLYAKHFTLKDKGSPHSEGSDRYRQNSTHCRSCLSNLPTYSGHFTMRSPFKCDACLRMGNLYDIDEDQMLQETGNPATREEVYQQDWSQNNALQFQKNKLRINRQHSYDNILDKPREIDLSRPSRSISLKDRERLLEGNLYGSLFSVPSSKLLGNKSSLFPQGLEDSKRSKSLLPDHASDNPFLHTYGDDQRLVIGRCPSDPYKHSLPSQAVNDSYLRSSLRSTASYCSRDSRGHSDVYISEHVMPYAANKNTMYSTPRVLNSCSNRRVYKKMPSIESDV
Chain of Glutamate receptor 1 (P19490 whole entry, the tested form may be a part): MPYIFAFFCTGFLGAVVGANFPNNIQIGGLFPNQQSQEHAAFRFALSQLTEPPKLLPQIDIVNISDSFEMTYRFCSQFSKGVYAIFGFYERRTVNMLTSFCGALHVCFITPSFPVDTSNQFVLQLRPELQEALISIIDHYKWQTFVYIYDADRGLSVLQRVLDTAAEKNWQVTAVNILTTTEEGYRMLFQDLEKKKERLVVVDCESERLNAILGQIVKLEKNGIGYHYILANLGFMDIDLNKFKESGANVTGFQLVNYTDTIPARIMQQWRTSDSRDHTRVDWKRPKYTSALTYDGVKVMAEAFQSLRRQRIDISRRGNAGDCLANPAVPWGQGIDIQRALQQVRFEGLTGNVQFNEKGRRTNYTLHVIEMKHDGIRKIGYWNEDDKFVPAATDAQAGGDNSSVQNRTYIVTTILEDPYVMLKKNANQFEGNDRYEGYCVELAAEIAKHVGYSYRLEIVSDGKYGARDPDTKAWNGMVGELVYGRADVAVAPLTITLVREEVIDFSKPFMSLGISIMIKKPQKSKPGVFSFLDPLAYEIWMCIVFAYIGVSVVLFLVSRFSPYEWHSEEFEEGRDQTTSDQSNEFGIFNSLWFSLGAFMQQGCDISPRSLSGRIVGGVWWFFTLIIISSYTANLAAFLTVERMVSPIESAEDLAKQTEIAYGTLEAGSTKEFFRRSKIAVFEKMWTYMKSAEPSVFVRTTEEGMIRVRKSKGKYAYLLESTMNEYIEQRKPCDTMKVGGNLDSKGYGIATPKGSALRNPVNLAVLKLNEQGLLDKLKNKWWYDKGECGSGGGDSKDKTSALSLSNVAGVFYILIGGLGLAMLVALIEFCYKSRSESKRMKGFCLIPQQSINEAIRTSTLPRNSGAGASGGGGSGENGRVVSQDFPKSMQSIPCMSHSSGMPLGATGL

For `COc1ccc2nc(/C=C/c3cccc([N+](=O)[O-])c3)n(-c3ccc(C(N)=O)cc3)c(=O)c2c1`, the pIC50 in assay [1] is less than 3.52; in assay [3] it was 4.09; in assay [4], 4.24; in assay [5] it was less than 3.52; on Glutamate receptor 1, less than 3.52. In addition, the Ratio IC50 in the assay filed under Rattus norvegicus [2] was determined as 1.

Turning to `O=C(O)c1ccc(-n2c(/C=C/c3ccc([N+](=O)[O-])cc3)nc3c(Cl)cc(Cl)cc3c2=O)cc1`, the pIC50 in assay [1] was less than 3.52; in assay [3], less than 3.52; in assay [4], 5.05; in assay [5] it was 5.22; on Glutamate receptor 1, less than 3.52.

`Cc1ccc(-n2c(/C=C/c3cccnc3)nc3ccc(I)cc3c2=O)cc1`: the pIC50 (in assay [1]; in assay [3]; in assay [4]; in assay [5]; at Glutamate receptor 1) was less than 3.52 each time. Also, the Ratio IC50 in the assay filed under Rattus norvegicus [2] was 1.

For `O=c1c2ccccc2nc(/C=C/c2cccc([N+](=O)[O-])c2)n1-c1ccccc1`, the pIC50 (in assay [1]; in assay [3]; in assay [4]; in assay [5]; on Glutamate receptor 1) was less than 3.52 throughout. In addition, in the assay listed under Rattus norvegicus [2], the Ratio IC50 was found to be 1.

In the case of `COc1ccc2nc(/C=C/c3ccc([N+](=O)[O-])cc3)n(-c3ccc(C(=O)O)cc3)c(=O)c2c1`, the pIC50 in assay [1] was 3.71; in assay [3], 3.69; in assay [4] it was 4.89; in assay [5], 5.15; on Glutamate receptor 1, less than 3.52. In the assay filed under Rattus norvegicus [6], the Ratio IC50 was 28.

On to `O=C(O)c1ccc(-n2c(/C=C/c3ccc4c(c3)OCCO4)nc3ccccc3c2=O)cc1`, for which the pIC50 is less than 3.52 in assay [1]; 3.58 in assay [3]; 4.59 in assay [4]; 4.80 in assay [5]; less than 3.52 at Glutamate receptor 1.

`O=C(O)c1cccc(-n2c(/C=C/c3ccc([N+](=O)[O-])cc3)nc3ccc(I)cc3c2=O)c1`: the negative-log IC50 (pIC50) is less than 3.52 in assay [1]; 3.55 in assay [3]; 5.05 in assay [4]; 5.10 in assay [5]; less than 3.52 at Glutamate receptor 1.

Turning to `O=C(O)c1ccc(/C=C/c2nc3ccccc3c(=O)n2-c2ccc(C(=O)O)cc2)cc1`, the pIC50 (in assay [1]; in assay [3]; in assay [4]; in assay [5]; on Glutamate receptor 1) was less than 3.52 in each case. For the same molecule, in the assay filed under Rattus norvegicus [2], the Ratio IC50 was determined as 1.

Consider `O=C(O)c1ccc(-n2c(/C=C/c3cccc([N+](=O)[O-])c3)nc3cc4c(cc3c2=O)OCO4)cc1`, for which the pIC50 in assay [1] was 3.95; in assay [3] it was 3.79; in assay [4], 4.40; in assay [5], 4.44; at Glutamate receptor 1 it was less than 3.52. Besides, the Ratio IC50 in the assay listed under Rattus norvegicus [6] was 3.

`O=c1c2cc(I)ccc2nc(/C=C/c2cccnc2)n1-c1cccc([N+](=O)[O-])c1`: the negative logarithm of the IC50 (pIC50) (in assay [1]; in assay [3]; in assay [4]; in assay [5]; on Glutamate receptor 1) was less than 3.52 each time. Moreover, in the assay listed under Rattus norvegicus [2], the Ratio IC50 worked out at 1.

Turning to `N#Cc1ccc(/C=C/c2nc3ccccc3c(=O)n2-c2ccc(C(=O)O)cc2)cc1`, the pIC50 in assay [1] was 4.03; in assay [3] it was 3.97; in assay [4], 4.55; in assay [5], 4.47; on Glutamate receptor 1 it was less than 3.52. Further, the Ratio IC50 in the assay listed under Rattus norvegicus [6] was found to be 3.

`Cc1cccc(-n2c(/C=C/c3cccnc3)nc3ccc(I)cc3c2=O)c1`: the pIC50 in assay [1] was less than 3.52; in assay [3], less than 3.52; in assay [4] it was 3.62; in assay [5] it was less than 3.52; at Glutamate receptor 1 it was less than 3.52. For the same molecule, the Ratio IC50 in the assay filed under Rattus norvegicus [2] was determined as 1.

`Cc1nc2ccc(I)cc2c(=O)n1-c1ccc(C(=O)O)cc1`: the pIC50 (in assay [1]; in assay [3]; in assay [4]; in assay [5]; on Glutamate receptor 1) was less than 3.52 throughout. In addition, the Ratio IC50 in the assay filed under Rattus norvegicus [2] is 1.

As to `O=C(O)COc1ccc(/C=C/c2nc3ccccc3c(=O)n2-c2ccc(C(=O)O)cc2)cc1`, the pIC50 (in assay [1]; in assay [3]; in assay [4]; in assay [5]; on Glutamate receptor 1) was less than 3.52 in each case. Also, the Ratio IC50 in the assay filed under Rattus norvegicus [2] stood at 1.

Regarding `COc1ccc2nc(/C=C/c3cccc(C(=O)O)c3)n(-c3ccc(C(=O)O)cc3)c(=O)c2c1`, the pIC50 in assay [1] is less than 3.52; in assay [3] it was less than 3.52; in assay [4], less than 3.52; in assay [5], 3.88; at Glutamate receptor 1 it was less than 3.52.

On to `O=C(O)c1ccc(-n2c(/C=C/c3cccc([N+](=O)[O-])c3)nc3ccc([N+](=O)[O-])cc3c2=O)cc1`, for which the IC50 entry in assay [1] (oocyte) and in assay [3] (oocyte) was “Not Active” in each case. Moreover, the pIC50 in assay [4] is 3.69; in assay [5] it was 4.05; at Glutamate receptor 1, less than 3.52.

On to `O=C(O)c1ccc(-n2c(/C=C/c3ccccc3C(F)(F)F)nc3ccccc3c2=O)cc1`, for which the pIC50 in assay [3] was less than 3.52; in assay [5] it was 4.55; on Glutamate receptor 1, less than 3.52.

For `Cc1cccc(/C=C/c2nc3ccccc3c(=O)n2-c2ccc(C(=O)O)cc2)c1`, the pIC50 is 4.68 in assay [1], 4.47 in assay [3], 4.74 in assay [5] and less than 3.52 on Glutamate receptor 1. The Ratio IC50 in the assay filed under Rattus norvegicus [6] turned out to be 1.

`Cc1ccc(/C=C/c2nc3ccccc3c(=O)n2-c2ccc(C(=O)O)cc2)cc1`: the pIC50 in assay [1] was 4.39; in assay [3] it was 3.86; in assay [5] it was 4.77; at Glutamate receptor 1 it was less than 3.52. Also, the Ratio IC50 in the assay listed under Rattus norvegicus [6] was 2.

On to `C=CCOc1ccc(/C=C/c2nc3ccccc3c(=O)n2-c2ccc(C(=O)O)cc2)cc1`, for which the pIC50 in assay [1] was less than 3.52; in assay [3], 3.84; in assay [4] it was 3.95; in assay [5], 4.52; on Glutamate receptor 1, less than 3.52.

With `COc1ccc2nc(/C=C/c3cccc([N+](=O)[O-])c3)n(-c3ccc(C#N)cc3)c(=O)c2c1`, the pIC50 (in assay [1]; in assay [3]; in assay [4]; in assay [5]; on Glutamate receptor 1) was less than 3.52 throughout. In addition, the Ratio IC50 in the assay listed under Rattus norvegicus [2] is 1.

For the molecule `COc1ccc(-n2c(/C=C/c3cccnc3)nc3ccc(I)cc3c2=O)cc1`, the pIC50 (in assay [1]; in assay [3]; in assay [4]; in assay [5]; on Glutamate receptor 1) was less than 3.52 each time. The Ratio IC50 in the assay filed under Rattus norvegicus [2] worked out at 1.

In the case of `Cc1ccc2nc(CCc3ccccc3)n(-c3ccc(C(=O)O)cc3)c(=O)c2c1`, the pIC50 in assay [1] is less than 3.52; in assay [3], 4.11; in assay [4], 3.74; in assay [5], 3.55; on Glutamate receptor 1, less than 3.52.

As for `O=C(O)c1ccc(-n2c(/C=C/c3cccc([N+](=O)[O-])c3)nc3cccc(Cl)c3c2=O)cc1`, the pIC50 in assay [1] was less than 3.52; in assay [3] it was 3.96; in assay [4], 4.66; in assay [5] it was 4.85; on Glutamate receptor 1, less than 3.52.

The record behind these values is ChEMBL document CHEMBL1212913, “Quinazolin-4-one derivatives: A novel class of noncompetitive NR2C/D subunit-selective N-methyl-D-aspartate receptor antagonists” (J Med Chem, 2010).
